18 compounds from ChEMBL document CHEMBL1151736, “Design, synthesis, and biological evaluation of a series of 2-hydroxyisoquinoline-1,3(2H,4H)-diones as dual inhibitors of human immunodeficiency virus type 1 integrase and the reverse transcriptase RNase H domain” (J Med Chem, 2008) can be followed below.

A value given as a limit tells only on which side of the number the result lay.

A word on the IC50: it is the point on the concentration scale where inhibition reaches its midpoint. Lower therefore signals inhibition by little substance. By CC50 is commonly meant the concentration that lowers cell viability or growth by half. Read a low CC50 as harm at low concentration. As usually defined, the inhibition is the change of the read-out against control, counted positive when it falls. The low end stands for a weak effect, the high end for a strong effect. What is called EC50 is the concentration that produces a half-maximal response.

Series [1] is described as follows: Inhibition of HIV1 RNase H. On the set-up: species or system Human immunodeficiency virus 1.
Series [2] can be described thus: Cytotoxicity against human MT4 cells by MTT assay. It is filed as cell-based. Background: Tetrazolium dyes change colour on reduction, which living cells bring about.
Series [3] has as its system Human immunodeficiency virus 1. In words: Selectivity ratio of IC50 for HIV1 RNase H to IC50 for HIV1 integrase. The method in brief:
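Ratio of the RNase H IC50 to the overall-integrase IC50. For RNase H, recombinant HIV-1 RT (4.5 pmol) was preincubated with compound for 10 min at 37 °C. It then ran 10 min at 37 °C on a 3H-RNA/DNA duplex with 6 mM MgCl2 and 80 mM KCl at pH 8.0, read by TCA-precipitated radioactivity. For integrase, ELISA used 1.6 µM integrase and 7 nM biotin/digoxigenin oligos with 10 mM MgCl2, 1 h at 37 °C.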

Series [4] concerns the target T1, Human immunodeficiency virus type 1 integrase (Human immunodeficiency virus 1, UniProt Q7ZJM1).
In series [5] the target is Human immunodeficiency virus type 1 reverse transcriptase (Human immunodeficiency virus 1) (UniProt Q72547). In words: Inhibition of HIV1 reverse transcriptase at 50 uM. An outline of the steps:
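RNA-dependent DNA polymerase activity: recombinant RT preincubated 10 min at 37 °C with compound (1.0, 10.0, 50.0 µM), then 10 min at 37 °C with poly(A)-oligo(dT) 20 µg/mL, 20 µM dTTP plus [3H]dTTP, 5 mM MgCl2, 100 mM KCl, 10 mM DTT, 50 mM Tris-HCl pH 8.0; TCA-precipitated radioactivity on nitrocellulose; percent inhibition.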

Series [6] deals with Human immunodeficiency virus 1. In words: Antiviral activity against HIV1 3B infected in human MT4 cells assessed as inhibition virus-induced cytopathic effect by MTT assay. It is filed as functional, organism-based. The conditions noted are these: Human immunodeficiency virus 1, 3B.
The target in series [7] is T1, Human immunodeficiency virus type 1 integrase. The source holds these as a separate data set.
For series [8] the target is unchanged. This is another data set of the same source.

T1 sequence (Q7ZJM1 whole entry): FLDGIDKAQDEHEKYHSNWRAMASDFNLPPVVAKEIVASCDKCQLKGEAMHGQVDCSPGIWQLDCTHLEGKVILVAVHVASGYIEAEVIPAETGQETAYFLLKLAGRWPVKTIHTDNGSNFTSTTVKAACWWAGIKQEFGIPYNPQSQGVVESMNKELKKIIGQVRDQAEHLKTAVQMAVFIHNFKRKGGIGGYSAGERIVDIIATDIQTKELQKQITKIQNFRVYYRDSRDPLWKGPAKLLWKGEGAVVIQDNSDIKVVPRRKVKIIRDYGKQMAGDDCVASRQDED

`O=C1Cc2ccc(-c3ccc(F)cc3)cc2C(=O)N1O`: the IC50 in series [1] was 22.2 µM; in series [4], 1.47 µM. Further, the CC50 in series [2] was greater than 46 µM. In addition, the Ratio IC50 in series [3] is 15.8. The compound also displayed an inhibition in series [5] of 60%. In series [6], the EC50 is greater than 46 µM.

`O=C1Cc2ccc(O)cc2C(=O)N1O`: the IC50 in series [1] worked out at 37.4 µM; in series [4] it was 2.22 µM. The same compound displayed a CC50 in series [2] greater than 48 µM. Besides, the Ratio IC50 in series [3] was found to be 17. Moreover, the inhibition in series [5] worked out at 40%. Further, in series [6], the EC50 was greater than 48 µM.

Take `CC(=O)Nc1ccc2c(c1)C(=O)N(O)C(=O)C2`: the IC50 in series [1] amounted to 40.7 µM; in series [4], 0.59 µM. Moreover, the CC50 in series [2] was greater than 250 µM. The Ratio IC50 in series [3] is 69. The compound further came in with an inhibition in series [5] of 40%. Moreover, in series [6], the EC50 is 148 µM.

Take `O=C1Cc2ccc(-c3ccc(O)cc3)cc2C(=O)N1O`: the figures for the IC50 in series [1] and in series [4] were 7.2 µM and 5.42 µM, respectively. Moreover, the CC50 in series [2] was greater than 186 µM. The Ratio IC50 in series [3] was 1.3. In series [5], this compound had an inhibition of 50%. Moreover, the EC50 in series [6] is greater than 186 µM.

Regarding `O=C1Cc2ccc([N+](=O)[O-])cc2C(=O)N1O`, the IC50 in series [1] was found to be 48 µM; in series [4], 8.5 µM. The CC50 in series [2] is greater than 205 µM. In series [3], the Ratio IC50 was determined as 5.6. In series [5], this compound registered an inhibition of 40%. For the same compound, the EC50 in series [6] was greater than 205 µM.

Regarding `O=C1Cc2ccccc2C(=O)N1O`, the IC50 is 5.9 µM in series [1] and 6.32 µM in series [4]. Moreover, in series [5], the inhibition is 40%.

`O=C(Nc1ccc2c(c1)C(=O)N(O)C(=O)C2)c1ccccc1`: the IC50 in series [1] came to 5.7 µM; in series [4], 1.24 µM. Also, it took 84 µM to reach half-maximal cytotoxicity in series [2] (CC50). Further, the Ratio IC50 in series [3] turned out to be 4.7. Further, the inhibition in series [5] came to 40%. Moreover, the EC50 in series [6] came to 22 µM.

With `O=C1Cc2ccc(-c3ccc(C(F)(F)F)cc3)cc2C(=O)N1O`, the results for the IC50 in series [1] and in series [4] were 10.7 µM and 1.8 µM, respectively. In series [2], this compound displayed a CC50 greater than 47 µM. Besides, the Ratio IC50 in series [3] worked out at 5.9. Also, the inhibition in series [5] came to 40%. For the same compound, in series [6], the EC50 was greater than 47 µM.

Take `O=C(Cc1ccccc1)Nc1ccc2c(c1)C(=O)N(O)C(=O)C2`: the IC50 is greater than 80 µM in series [1], 0.1 µM in series [7], 0.09 µM in series [4] and 7.79 µM in series [8]. The CC50 in series [2] is greater than 121 µM. Moreover, in series [3], the Ratio IC50 is greater than 889. In series [5], this compound yielded an inhibition of 40%. Further, the EC50 in series [6] was greater than 121 µM.

For the compound `O=C(Cc1ccc(F)cc1)Nc1ccc2c(c1)C(=O)N(O)C(=O)C2`, the IC50 in series [1] worked out at 35.3 µM; in series [7] it was 0.02 µM; in series [4], 0.13 µM; in series [8], 0.75 µM. The compound also had a CC50 in series [2] greater than 116 µM. Also, in series [3], the Ratio IC50 amounted to 272. Besides, in series [5], the inhibition is 40%. For the same compound, the EC50 in series [6] was greater than 116 µM.

On to `O=C1Cc2ccc(-c3ccc(O)c(O)c3)cc2C(=O)N1O`, for which the IC50 in series [1] came to 6.6 µM; in series [4], 0.56 µM. The compound further gave a CC50 in series [2] greater than 89 µM. In addition, the Ratio IC50 in series [3] amounted to 11.8. This compound gave an inhibition in series [5] of 70%. Besides, the EC50 in series [6] was greater than 89 µM.

For the compound `O=C(Nc1ccc2c(c1)C(=O)N(O)C(=O)C2)c1cccc([N+](=O)[O-])c1`, the IC50 in series [1] was 10.8 µM; in series [4], 8.9 µM. In series [3], the Ratio IC50 turned out to be 1.2. Also, the inhibition in series [5] was determined as 40%.

`O=C1Cc2ccc(I)cc2C(=O)N1O`: the IC50 came out at 58 µM in series [1] and 1.22 µM in series [4]. Moreover, the CC50 in series [2] was greater than 70 µM. Also, in series [3], the Ratio IC50 turned out to be 48.3. In series [5], this compound registered an inhibition of 40%. The EC50 in series [6] is greater than 70 µM.

Turning to `O=C(Nc1ccc2c(c1)C(=O)N(O)C(=O)C2)c1ccc(F)cc1`, the figures for the IC50 in series [1] and in series [4] were 7.1 µM and 0.41 µM, respectively. In series [2], this compound showed a CC50 greater than 120 µM. Further, the Ratio IC50 in series [3] worked out at 17.3. In series [5], the inhibition is 40%. Besides, in series [6], the EC50 was greater than 120 µM.

`O=C1Cc2ccc(-c3ccccc3)cc2C(=O)N1O`: the IC50 in series [1] is greater than 80 µM; in series [4] it was 1.73 µM. This compound gave a CC50 in series [2] greater than 66 µM. For the same compound, in series [3], the Ratio IC50 is greater than 47. The inhibition in series [5] was 40%. Moreover, in series [6], the EC50 is greater than 66 µM.

Take `O=C1Cc2ccc(Cl)cc2C(=O)N1O`: the IC50 was found to be 28.9 µM in series [1] and 0.8 µM in series [4]. Further, the CC50 in series [2] was greater than 48 µM. Besides, the Ratio IC50 in series [3] is 36.1. In series [5], this compound came in with an inhibition of 40%. Moreover, the EC50 in series [6] is greater than 48 µM.

Regarding `CCCCC(=O)Nc1ccc2c(c1)C(=O)N(O)C(=O)C2`, the IC50 was greater than 80 µM in series [1] and 18.8 µM in series [4]. For the same compound, the CC50 in series [2] is greater than 250 µM. Further, the Ratio IC50 in series [3] was greater than 4.2. The same compound showed an inhibition in series [5] of 40%. Moreover, the EC50 in series [6] was greater than 250 µM.

In the case of `O=C1Cc2ccc(Br)cc2C(=O)N1O`, the IC50 in series [1] was greater than 96 µM; in series [7], 0.9 µM; in series [4], 0.58 µM; in series [8] it was 1.4 µM. Moreover, the CC50 in series [2] is greater than 64 µM. Also, the Ratio IC50 in series [3] is greater than 166. This compound showed an inhibition in series [5] of 40%. Further, the EC50 in series [6] is greater than 64 µM.
